Results pooled from the literature.
Compare with care: the assays were run in different laboratories.
Target: Ribosomal protein S6 kinase beta-1 (RPS6KB1, Homo sapiens, UniProt P23443)
Effect on: enzyme activity
Mode: inhibitor

Compound	test	conditions	remaining activity
CC(C)(C)c1nc2c(s1)c1nc(N)ncc1c1ccc(NS(=O)(=O)c3c(F)cccc3F)c(F)c12	radiometric	1 µM	87%
CC(C)(C)C(=O)c1sc(NC2CCCCC2)nc1N	–	10 µM	86%
Cc1ccc(Nc2nccc(N(C)c3ccc4c(C)n(C)nc4c3)n2)cc1S(N)(=O)=O	–	0.5 µM	96%
CCN(CC)CCNC(=O)c1c(C)[nH]c(/C=C2\C(=O)Nc3ccc(F)cc32)c1C	–	1 µM	31%
Cn1c(=O)n(-c2ccc(C(C)(C)C#N)cc2)c2c3cc(-c4cnc5ccccc5c4)ccc3ncc21	–	10 µM	109%
O=C(Nc1cnn(-c2csc(C(=O)NC3COC3)c2)c1)Nc1ccccc1Cl	–	5 µM	92.1%
CCCOc1ccc(OC)c(F)c1C(=O)c1ccc(C(=O)N[C@@H]2CNC[C@H]2NC(=O)c2ccc3[nH]ncc3c2)cc1	–	10 µM	2%
O=S(=O)(Nc1cc(Sc2ncn[nH]2)c(O)c2ccccc12)c1ccc(-c2ccccc2)cc1	–	1 µM	≥ 75%
Cc1ccc(C(=O)Nc2ccc(CN3CCN(C)CC3)c(C(F)(F)F)c2)cc1C#Cc1cnc2cccnn12	–	23.5 nM	68%
COc1cc(Nc2cnc(C#N)c(O[C@H](C)CN(C)C)n2)ncc1-c1cnn(C)c1	radiometric	10 µM	85%
Cc1[nH]c(/C=C2\C(=O)Nc3ccc(F)cc32)c(C)c1C(=O)N[C@H]1CCN(C(=O)N(C)C)C1	–	1 µM	52%
Cc1cnc(NC2CCOCC2)nc1-n1cnc(C(=O)NC(CN)c2cc(F)cc(Cl)c2)c1 (stereo not drawn)	radiometric	1 µM	71%
